The list is not random: actives were taken first. Their share in the collection is about 8.2%.
RORa activator = activators of orphan receptor RORA, primary screen, cell-based, luminescence | Nuclear receptor ROR-alpha (Homo sapiens), P35398 | CHO-K1 Gal4-RORA LBD luciferase reporter; percent increase over mock-subtracted basal signal | activation, % at 10 µM | 65,000 tested, 1.5% active | AID 560, 2006;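 active = activation above the mean of all tested compounds plus 3 SD, cut at about 49% in these data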;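 also: 0% = DMSO-treated RORA cells and 100% = added signal equal to DMSO minus mock-transfected cells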
D1 mod = D1 CRE-luciferase signal change, two-sided – cell-based, HEK293 D1, dopamine EC30, D1 allosteric modulator project, primary screen; 58,000 tested, 5.9% active; B-score at 10 µM; dopamine EC30 potentiation; actives deviate in either direction; D(1A) dopamine receptor (Homo sapiens), P21728;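 active = luminescence count or its row- and column-corrected plate score outside the 99.7% band of the plate's sample wells, on either side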
M1 ag = M1 muscarinic receptor agonists, primary screen, CHO-M1 cells, Fluo-4 calcium, agonist mode. AID 626, 2007. B-score at 10 µM. 64,000 tested, 3% active. Fluo-4 calcium fluorescence; stronger effect = higher value;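 active = fluorescence rise, raw or as B-score row- and column-corrected plate score, outside the 99.7% band of its plate's samples, either direction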
HePTP inhibitor = inhibitors of human HePTP phosphatase, primary screen, biochemical, absorbance, leukemia target. Tyrosine-protein phosphatase non-receptor type 7 (Homo sapiens), P35236. recombinant HePTP phosphatase activity, OD absorbance. inhibition, % at 20 µM. 110,000 tested, 0.64% active. AID 521, 2006; in the data active = inhibition above about 50%;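 also: plate controls were vehicle for no effect and reference inhibitor for full effect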
SF-1 act = activators of human SF-1, primary screen, cell-based, CHO-K1, Gal4-SF-1 LBD, luciferase luminescence; Steroidogenic factor 1 (Homo sapiens), Q13285; activation, % at 10 µM; 65,000 tested, 1.9% active; AID 522, 2006; CHO-K1 Gal4-SF-1 LBD luciferase reporter; % increase over DMSO SF-1-specific signal;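 active = activation above the mean activation of all tested compounds plus 3 SD, cut at about 50% in these data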
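Assay system – CHO-K1 cells with Gal4–hSF-1 LBD chimera plus Gal4-driven luciferase · Quantity – 4,000 cells per well · Times – compound added 1 h post-seeding, 20 h exposure at 37 °C, 5% CO2 · Measured by – luciferase light emission · Benchmarks – DMSO and mock-transfected background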
M1 antag = antagonists of rat M1 muscarinic receptor; 64,000 tested, 3.4% active; Muscarinic acetylcholine receptor M1 (Rattus norvegicus), P08482; B-score at 10 µM; CHO-M1 cells, Fluo-4 calcium, ACh EC80 antagonist mode; stronger effect = lower value;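 active = calcium fluorescence response, raw or row-and-column corrected B-score, differing from the plate sample mean either way at a set confidence level, mostly lower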
Target sequence (P08482 whole entry, looked up): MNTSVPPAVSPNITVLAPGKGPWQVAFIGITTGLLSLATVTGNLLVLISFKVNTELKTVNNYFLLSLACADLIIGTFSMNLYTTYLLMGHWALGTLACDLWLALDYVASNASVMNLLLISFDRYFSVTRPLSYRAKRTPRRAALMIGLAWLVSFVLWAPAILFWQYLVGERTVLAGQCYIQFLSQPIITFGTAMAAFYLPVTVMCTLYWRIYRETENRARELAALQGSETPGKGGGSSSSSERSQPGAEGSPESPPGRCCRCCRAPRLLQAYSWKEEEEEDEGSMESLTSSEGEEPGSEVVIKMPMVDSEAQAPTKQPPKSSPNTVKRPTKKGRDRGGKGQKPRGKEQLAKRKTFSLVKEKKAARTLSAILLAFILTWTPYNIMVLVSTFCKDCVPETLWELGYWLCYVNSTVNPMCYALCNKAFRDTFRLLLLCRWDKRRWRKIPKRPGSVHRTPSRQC
D1 mod confirm = D1 receptor positive allosteric modulators, retest, confirmation, cell-based, HEK293 D1, CRE-luciferase, duplicate; shares compounds with D1 mod; dopamine EC30 potentiation; stronger effect = higher value; luminescence at 10 µM; 2,200 tested, 88% active;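 active = luminescence in either of two replicates above the same-plate mean plus 3 SD of the low-dose dopamine control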
D1 no dopamine = D1 receptor agonism without dopamine, confirmation, mechanism study for D1 allosteric modulator project, cell-based, HEK293 D1, CRE-luciferase, secondary assay 1 | shares compounds with D1 mod | luminescence, no dopamine; stronger effect = higher value | luminescence at 10 µM | 1,900 tested, 0.8% active | AID 646, 2007; in the data active = luminescence above about 3900
Isoprot counter = isoproterenol response counter-screen activity for D1 modulators. calls only at 10 µM. shares compounds with D1 mod. 2,200 tested, 63% active. AID 647. HEK293 D1 CRE-luciferase, isoproterenol EC30 counter-screen;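 active = luminescence in either replicate above plate mean of wells with a partly effective reference agonist dose plus 3 SD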;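 also: isoproterenol raises cAMP through native beta-adrenoceptor Gs so signal bypasses D1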
Numbers without * were called inactive.

Results for CCCc1[nH]nc2c1C(c1cc(OC)cc(OC)c1)C(C#N)=C(N)O2 (stereo not drawn) ?
RORa activator: 8; M1 ag: 1.5; HePTP inhibitor: 0; SF-1 act: -1; M1 antag: 0.081

What do the screens show for `O=S(=O)(Nc1ccc(-c2nc3cccnc3s2)cc1)c1cccs1`?
RORa activator: 34; D1 mod: 8.5*; M1 ag: -0.64; HePTP inhibitor: 0; SF-1 act: 45; M1 antag: 0.04; D1 mod confirm: 19148*; D1 no dopamine: 1852; Isoprot counter: active

How did COc1ccc(OC)c(C2C(C(C)=O)=C(O)C(=O)N2CCC(=O)O)c1 (stereo not drawn) do in these assays?
RORa activator: -16; D1 mod: 2.7*; M1 ag: 0.43; HePTP inhibitor: 3; SF-1 act: -5; M1 antag: -0.0039; D1 mod confirm: 4144; D1 no dopamine: 1648; Isoprot counter: inactive

Results for O=C1CC(c2ccco2)CC(O)=C1C=NCCN1CCNCC1 (stereo not drawn) ?
RORa activator: -4; D1 mod: 0.14; M1 ag: -0.93; HePTP inhibitor: 7; SF-1 act: -18; M1 antag: -0.7

What do the screens show for `O=C(Nc1ccc2c(c1)OCO2)c1cccc(I)c1`?
HePTP inhibitor: -2

What do the screens show for `c1ccc(-c2nn3c(-c4ccccc4)nnc3s2)cc1`?
RORa activator: -14; D1 mod: 6.3*; M1 ag: 0.08; HePTP inhibitor: 8; SF-1 act: -21; M1 antag: 1.1; D1 mod confirm: 14100*; D1 no dopamine: 1944; Isoprot counter: inactive

How did CCOc1cc(OCC)cc(C(=O)Nc2cccc(S(N)(=O)=O)c2)c1 do in these assays?
HePTP inhibitor: 1

Results for N#Cc1c(-c2ccc(Br)cc2)cc(-c2ccc3c(c2)OCO3)c(C#N)c1N ?
HePTP inhibitor: 10

Results for O=C1/C(=C/c2ccc(Cl)c(Cl)c2)SC(=S)N1Cc1ccco1 ?
HePTP inhibitor: 12

Results for CCn1cc(C(=O)OCc2cccc(Br)c2)c(=O)c2ccc(C)nc21 ?
RORa activator: 10; D1 mod: 6.6*; M1 ag: 0.42; HePTP inhibitor: -4; SF-1 act: -6; M1 antag: -0.81; D1 mod confirm: 14972*; D1 no dopamine: 1524; Isoprot counter: active

What do the screens show for `CC(=O)Nc1cc2c(cc1C(=O)c1ccccc1)OCCO2`?
RORa activator: -15; D1 mod: 6.3*; M1 ag: -1.2; HePTP inhibitor: 8; SF-1 act: -12; M1 antag: -0.31; D1 mod confirm: 8592*; D1 no dopamine: 1552; Isoprot counter: active

What do the screens show for `CN(C)c1ccc(C(CC(=O)O)NC(=O)c2ccc(Cl)cc2)cc1` (stereo not drawn)?
RORa activator: -3; D1 mod: 18*; M1 ag: -0.25; HePTP inhibitor: 8; SF-1 act: -12; M1 antag: 0.023; D1 mod confirm: 5248; Isoprot counter: inactive

What do the screens show for `C/C(=C\C(=O)c1ccc(Cl)cc1)Nc1ccc(Br)c(C)c1`?
HePTP inhibitor: -2

What do the screens show for `c1ccc(-c2nc[nH]c2-c2ccccc2)cc1`?
RORa activator: -7; D1 mod: 4.9*; M1 ag: -0.28; HePTP inhibitor: 0; SF-1 act: -8; M1 antag: 0.17; D1 mod confirm: 13428*; D1 no dopamine: 1748; Isoprot counter: inactive

What do the screens show for `COc1ccccc1N1CCN(CCOc2c(OC)cccc2OC)CC1`?
RORa activator: -26; M1 ag: 1.4; HePTP inhibitor: -9; SF-1 act: -20; M1 antag: 2.5*

What do the screens show for `COCC(C)NC(=O)c1ccc(N(C)C)cc1` (stereo not drawn)?
RORa activator: 0; D1 mod: -0.37; HePTP inhibitor: 10; SF-1 act: -4

How did COc1cccc(OC)c1C(=O)Nc1ccc2c(c1)OCCO2 do in these assays?
RORa activator: -2; D1 mod: 0.17; M1 ag: 0.082; HePTP inhibitor: 0; SF-1 act: -2; M1 antag: 0.97

Results for CCN(CC)c1ccc(Nc2nc(-c3sc(N)nc3C)cs2)cc1 ?
HePTP inhibitor: 1

How did COc1ccc(S(=O)(=O)NCc2ccco2)cc1-c1nnc2c3ccccc3c(C)nn12 do in these assays?
RORa activator: -7; D1 mod: 8.6*; M1 ag: -0.26; HePTP inhibitor: 12; SF-1 act: -8; M1 antag: 0.4; D1 mod confirm: 8232*; D1 no dopamine: 1520; Isoprot counter: active

Results for Cc1ccc(S(=O)(=O)NCc2nc3ccccc3[nH]2)cc1 ?
RORa activator: 35; D1 mod: 1.1; M1 ag: -0.78; HePTP inhibitor: 9; SF-1 act: 42; M1 antag: 1.4

Results for O=C(CN1C(=O)/C(=C/c2ccccc2)SC1=S)Nc1cccc(Br)c1 ?
HePTP inhibitor: 6

How did O=C1c2ccccc2C(Nc2ccc3c(c2)OCO3)N1Cc1ccco1 (stereo not drawn) do in these assays?
RORa activator: -12; D1 mod: 7.6*; M1 ag: 0.27; HePTP inhibitor: 4; SF-1 act: -37; M1 antag: -1.2; D1 mod confirm: 12600*; D1 no dopamine: 1504; Isoprot counter: active

What do the screens show for `CCOC(=O)c1c(C)oc2cc(Br)c(O)c(Br)c12`?
RORa activator: 16; D1 mod: 7.9*; M1 ag: 0.42; HePTP inhibitor: 1; SF-1 act: 9; M1 antag: 0.37; D1 mod confirm: 9840*; D1 no dopamine: 1808; Isoprot counter: inactive

What do the screens show for `Cc1nc(NC(=O)CSc2nc3cccnc3n2C2CCCCC2)sc1C`?
RORa activator: -13; D1 mod: 1.6; M1 ag: -1.5; HePTP inhibitor: 5; SF-1 act: -12; M1 antag: -0.24

Assay outcomes (PubChem)
